The target in one assay is GST fusion A3C7K/R-A (Homo sapiens, UniProt Q16281, K624A/K629A/K657A/K659A/R643A/R646A/R661A). The assay is described as follows: In vitro PIP3-agarose bead pull-down, A3C7K/R-A. The format is binding. The settings on record: PIP3-agarose beads, anti-GST immunoblot; compared with A3C. An outline of the steps: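 Recombinant GST fusions of channel fragments expressed in E. coli and purified; soluble fraction kept after 20,000 g, 4°C, 30 min. Protein (2 µg/ml) rocked with PIP3- or control agarose beads, 2 h, 4°C, in 10 mM Hepes pH 7.4, 50 mM NaCl, 2 mM EDTA, 0.25% Triton X-100, 0.25% NP-40. Five washes, elution in sample buffer, reducing SDS gel, anti-GST (1:2,000, overnight) immunoblot, chemiluminescence; […].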
(In general: Immunoblotting shows a protein as a band on a membrane.)

Assay [1] concerns the target CNGA1 with CNGB3 channels (UniProt Q00194+Q9NQW8). The experiment in a line: Inside-out patch clamp, CNGA1 with CNGB3. The format is biochemical, bovine, human. The settings on record: 1 µM PIP3. An outline of the steps: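 Subunit cRNAs (~20 ng, B in excess over A) injected into stage IV Xenopus oocytes; inside-out patches 2–7 d later, 20–22°C, symmetric 130 mM NaCl, 0.2 mM EDTA, 3 mM Hepes pH 7.2. Heteromer formation checked by 25 µM l-cis-diltiazem with 1 mM cGMP. diC8 phosphoinositides applied intracellularly in phosphatase-inhibitor cocktail. cGMP dose–response at +80 mV, leak-subtracted, Hill fit before/after for K1/2; mean ± SEM.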
For orientation: In patch-clamp work, channel activity is measured electrically.

Assay [2] deals with CNGA3 ΔN (2-156) channels (Homo sapiens, UniProt Q16281). The assay is described as follows: Inside-out patch clamp, CNGA3 ΔN. The class given is biochemical.

Sequence of CNGA1 with CNGB3 channels (Q00194 whole entry): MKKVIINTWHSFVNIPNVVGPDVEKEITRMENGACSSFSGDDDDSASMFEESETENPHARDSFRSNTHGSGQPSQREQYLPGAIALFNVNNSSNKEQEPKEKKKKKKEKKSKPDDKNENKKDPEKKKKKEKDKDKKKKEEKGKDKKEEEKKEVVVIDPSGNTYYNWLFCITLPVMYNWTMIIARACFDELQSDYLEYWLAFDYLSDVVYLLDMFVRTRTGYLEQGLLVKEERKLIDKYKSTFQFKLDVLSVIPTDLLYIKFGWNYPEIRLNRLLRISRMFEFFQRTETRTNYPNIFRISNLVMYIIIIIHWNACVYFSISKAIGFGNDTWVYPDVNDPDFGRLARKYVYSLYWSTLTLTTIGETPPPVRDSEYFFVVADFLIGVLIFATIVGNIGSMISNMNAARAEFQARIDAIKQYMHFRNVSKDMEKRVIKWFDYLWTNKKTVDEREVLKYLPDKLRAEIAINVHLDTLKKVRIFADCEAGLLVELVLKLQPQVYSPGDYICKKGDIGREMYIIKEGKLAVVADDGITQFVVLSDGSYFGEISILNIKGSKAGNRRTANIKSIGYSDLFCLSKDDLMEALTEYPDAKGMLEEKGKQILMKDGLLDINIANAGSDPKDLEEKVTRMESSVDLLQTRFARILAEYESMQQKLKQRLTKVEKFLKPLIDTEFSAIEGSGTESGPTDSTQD
Sequence of CNGA1 with CNGB3 channels (Q9NQW8 whole entry): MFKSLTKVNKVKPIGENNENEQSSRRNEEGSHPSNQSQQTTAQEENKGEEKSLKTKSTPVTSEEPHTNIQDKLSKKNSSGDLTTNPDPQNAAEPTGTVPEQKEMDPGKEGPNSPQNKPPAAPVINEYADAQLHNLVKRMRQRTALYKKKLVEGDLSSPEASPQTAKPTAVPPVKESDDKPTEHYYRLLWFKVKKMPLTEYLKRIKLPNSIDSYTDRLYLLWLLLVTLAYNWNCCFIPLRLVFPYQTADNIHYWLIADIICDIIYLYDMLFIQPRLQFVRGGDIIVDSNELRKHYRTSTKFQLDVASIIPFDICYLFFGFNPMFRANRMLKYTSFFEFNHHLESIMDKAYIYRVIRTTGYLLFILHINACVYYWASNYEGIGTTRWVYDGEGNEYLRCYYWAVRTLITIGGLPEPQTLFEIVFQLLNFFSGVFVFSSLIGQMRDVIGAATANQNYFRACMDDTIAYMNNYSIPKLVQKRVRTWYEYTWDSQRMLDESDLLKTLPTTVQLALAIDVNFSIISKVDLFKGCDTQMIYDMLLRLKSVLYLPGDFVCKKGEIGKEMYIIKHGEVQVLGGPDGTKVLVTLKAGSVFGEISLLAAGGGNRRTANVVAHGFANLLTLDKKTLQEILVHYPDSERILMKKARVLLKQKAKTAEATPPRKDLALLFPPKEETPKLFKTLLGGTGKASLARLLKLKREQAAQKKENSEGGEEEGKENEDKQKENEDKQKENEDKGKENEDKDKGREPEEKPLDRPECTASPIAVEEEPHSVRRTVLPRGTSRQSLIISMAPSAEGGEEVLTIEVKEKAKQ

As for “phosphatidylinositol (3,4,5)-trisphosphate [PIP3]”, the “in vitro PIP3 binding” value on GST fusion A3C7K/R-A is listed as “attenuated binding to PIP3 beads”. The “regulation of K1/2 cGMP by PIP3” value in assay [1] is recorded as “PIP3-sensitive”.

Usually Hill coefficient stands for a measure of the steepness of the concentration-response curve. On to `Nc1nc2c(ncn2[C@@H]2O[C@@H]3COP(=O)(O)O[C@H]3[C@H]2O)c(=O)[nH]1` [cGMP, cyclic guanosine monophosphate], for which the Hill coefficient in assay [2] (cGMP activation) was 1.77 ± 0.07 (9). For the same compound, the EC50 in assay [2] (read-out: K1/2 cGMP, +80 mV, no PIPn) amounted to 9.16 ± 0.65 µM.

The values above are taken from article PMC3607822 (The Journal of General Physiology, 2013).
